# Shown are actives, neighbours in structure and some others; about 2.6% of the full set was active somewhere.
# core dimer inh: HCV core protein dimerization inhibition; inhibition, % at 5 µM; hit rate 0.33% among 300,000; TR-FRET GST/Flag-core106 dimerization, 1536-well;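 active = inhibition above the mean of all tested compounds plus 3 SD, set per screening campaign, cut at about 45% in these data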
#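 Material: Tagged HCV core106 pair (GST and Flag) | Amount: GST-core106 13.5 nM, Flag-core106 17 nM | Medium: KF-containing HEPES buffer, pH 7.45, DTT, CHAPS, BSA | Reagent: Eu donor and XL665 acceptor anti-tag antibodies | Schedule: 4 h at 22.5 °C | Technique: Time-resolved FRET, ex 340 nm, em 617 and 671 nm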
# ABHD5-PLIN5 inh: blocks binding of human ABHD5 to perilipin-5. Q00G26+Q8WTS1. Split G. princeps luciferase complementation, luminescence, 4 h. inhibition, % at 4 µM. hit rate 0.78% among 360,000. AID 602281;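 active = inhibition above the mean inhibition across every tested compound plus 3 SD, cut at about 22% in these data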;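 also: 0% = DMSO only wells and the 100% control is not disclosed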
# rCAG binder: binds r(CAG) RNA repeats. r(CAG) RNA repeat, TO-PRO-1 dye displacement fluorescence. inhibition, % at 3 µM. hit rate 1.3% among 370,000. AID 651821;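 active = inhibition above the plate cutoff, the mean of all test compounds on that plate plus 3 SD, cut at about 35% in these data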;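 also: 0% = DMSO alone and 100% = 100 µM mitoxantrone as full dye displacement; higher means more dye released from RNA so lower well fluorescence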
# NadD block: blocks S. aureus nicotinate mononucleotide adenylyltransferase; purified NadD enzyme, colorimetric absorbance read-out; inhibition, % at 20 µM; hit rate 0.78% among 360,000; in the data active = inhibition above about 26%
# NadD inh conf: NadD (S. aureus) inhibition, single concentration confirmation; shares compounds with NadD block; purified S. aureus NadD, colorimetric enzyme assay; inhibition, % at 20 µM; hit rate 13% among 2,000; AID 624309; in the data active = inhibition mostly above about 42%, no sharp cut-off; inactive = mostly below about 42%
# The depositor's hits bear a star; x = no result shown.
SMILES,core dimer inh,ABHD5-PLIN5 inh,rCAG binder,NadD block,NadD inh conf
O=C(O)c1cccc(S(=O)(=O)Nc2ccc(-c3ccccc3)cc2)c1,x,0.1,17.5,-1.6,x
CC(C)n1cc(/C=N\NC(=O)c2cc3c(ccc4ccccc43)o2)c2ccccc21,x,-1.6,7.0,32.9*,2.3
Cn1cc(C(=O)c2ccc(Cl)cc2Cl)cc1C(=O)N/N=C(\N)COc1ccc(Cl)cc1,9.5,11.8,7.2,31.6*,34.9
CCC(=O)Nc1ccc(C(=O)COC(=O)c2nc3nccc(C)n3n2)cc1,x,1.1,29.0,46.1*,85.6*
O=S(=O)(Nc1cccc(-c2ccc(N3CCCCCC3)nn2)c1)c1cccc(F)c1,24.5,-3.6,14.1,30.8*,21.2
O=C(COc1ccc(/C=N/NC(=O)c2ccncc2)cc1)Nc1cccc([N+](=O)[O-])c1,3.7,2.0,3.5,1.9,x
O=C(O)C(=Cc1ccc([N+](=O)[O-])cc1)c1ccccc1,x,x,0.7,x,x
Cc1ccc(-c2csc(Cc3nc(-c4ccc5c(c4)CCC(=O)N5)cs3)n2)cc1,24.6,-5.9,20.4,32.8*,18.7
CCOC(=O)C1=C(C)N=c2s/c(=C\c3ccc(OC(C)=O)c(OCC)c3)c(=O)n2C1/C=C/c1ccccc1 (configuration not stated),20.9,-22.2,2.7,54.1*,4.2
O=C(CCN1C(=O)c2ccccc2C1=O)N1CCN(c2ccccc2)CC1,-1.6,0.8,-6.0,-5.4,x
CN(C)c1ccc(Sc2nnc(NC(=O)Nc3ccc(Cl)cc3Cl)s2)cc1,5.8,-3.5,0.9,39.1*,6.6
O=C(COc1ccc(/C=N/NC(=O)c2ccccc2O)cc1)Nc1ccc([N+](=O)[O-])cc1,50.1*,-1.6,7.5,39.5*,-1.8
COc1ccc(NC(=O)N(C)C[C@H]2OCCCC[C@H](C)Oc3ccc(NC(=O)Nc4cccc5ccccc45)cc3C(=O)N([C@@H](C)CO)C[C@H]2C)cc1,x,x,17.9,x,x
CCOC(=O)C1=C(C)c2ccccc2OC1(CC)C(=O)OCC (configuration not stated),x,-14.5,0.8,-2.5,x
CCOc1ccc(CCN2C(=S)N([C@@H](CC(C)C)CN3CCCC3CN3C(=S)NC[C@@H]3Cc3ccc(O)cc3)C[C@@H]2Cc2ccccc2)cc1 (some centres not stated),x,-2.1,13.4,33.6*,10.0
Cn1cccc1/C=C1\Cc2ccccc2C1=O,-17.1,3.7,1.5,-8.2,x
CCOc1ccccc1NC(=O)CSc1nnc(SCc2ccccc2)s1,x,x,1.1,x,x
COc1ccc(-c2cccc(C3CC=CC4C3C(=O)N(Cc3ccccc3)C4c3ccc4ccccc4c3)c2)cc1 (configuration not stated),5.4,4.6,11.3,31.2*,5.4
CCC(=O)N1C(=O)CCN(C(C)=O)c2ccccc21,-4.6,3.7,0.1,35.7*,8.6
O=C(C[C@H]1C[C@H](C(=O)N2CCOCC2)[C@@]2(CCC3CCCC3)c3[nH]c4cc(-c5ccco5)ccc4c3CCN2C1=O)NCCN1CCOCC1,x,16.7,7.7,6.3,x
O=C(CN1CCC(NC(=O)Nc2ccc(Cl)cc2)CC1)Nc1ccc2c(c1)OCCO2,x,x,5.2,x,x
Cc1cc(OCC(=O)Nc2ccc(N3CCCC3)cc2)cc(C)c1Cl,8.5,-2.2,4.5,42.8*,18.1
CCOC(=O)N1CCN(C(=O)C[C@H]2C[C@@]3(C(=O)OC)C(=C[C@H](C(C)(C)C)O[C@@H]3C)N(Cc3cccc4ccccc34)C2=O)CC1,x,x,0.1,x,x
COc1cc2oc(=O)cc(CN3CCN(c4ccccc4F)CC3)c2cc1Cl,x,7.4,12.2,38.9*,21.5
Cc1ccccc1NC(=O)c1cc(-c2ccco2)nc2ccccc12,x,14.9,5.4,11.7,x
SMILES,core dimer inh,ABHD5-PLIN5 inh,rCAG binder,NadD block,NadD inh conf
C[C@@]12C(=O)Nc3ccc(Br)cc3C(=O)N1[C@H]1c3cc(Br)ccc3OC[C@@H]1[C@@H]2c1ccccc1,11.4,-1.0,19.2,8.2,x
Cc1ccccc1C(=O)Nc1nc(-c2cccnc2)cs1,16.2,-7.1,17.2,30.0*,13.8
CSc1ccc(C2C(C#N)=C(N)Oc3c2ccc(=O)c2c(C)oc(C)c32)cc1 (configuration not stated),77.9*,4.7,15.6,57.7*,25.3
CCOC(=O)C1=CCC(c2ccccc2C)N(S(=O)(=O)c2ccc(C)cc2)C1 (configuration not stated),x,-6.3,1.8,-4.7,x
CCC(=O)Nc1ccc2c(c1)C(=O)N(C)[C@@H]1CC[C@@H](CC(=O)OC)O[C@H]1CO2,x,x,0.7,x,x
O=c1/c(=C\c2ccc(O)cc2)sc2n1C(c1ccccc1)C(c1ccccc1)=NN=2 (configuration not stated),35.2,-13.6,18.4,39.1*,56.8*
Cc1cc(O)c(-c2n[nH]c3c2C(c2cccc(O)c2)N(Cc2cccnc2)C3=O)cc1Cl (configuration not stated),9.9,0.2,25.1,45.8*,45.8

# From PubChem
